Bioassay records from PubChem BioAssay.
CSN deneddyl inh = inhibitors of CSN-mediated cullin deneddylation, primary screen, biochemical, fluorescence polarization, uHTS; COP9 signalosome complex subunit 5 (Homo sapiens), Q92905; Purified CSN, SCF-Nedd8-OG deneddylation; inhibition, % at 12.5 µM; 360,000 compounds, 0.38% hits; AID 651999, 2013;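 active means pattern-corrected inhibition above about 35%, with an unprinted fluorescence ratio check between 0.5 and 1.5, limit read from the data, passing the limit was not always enough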;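 further: 0% = enzyme with substrate and 100% = substrate without enzyme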
Target sequence (Q92905 whole entry, looked up, one chain of several): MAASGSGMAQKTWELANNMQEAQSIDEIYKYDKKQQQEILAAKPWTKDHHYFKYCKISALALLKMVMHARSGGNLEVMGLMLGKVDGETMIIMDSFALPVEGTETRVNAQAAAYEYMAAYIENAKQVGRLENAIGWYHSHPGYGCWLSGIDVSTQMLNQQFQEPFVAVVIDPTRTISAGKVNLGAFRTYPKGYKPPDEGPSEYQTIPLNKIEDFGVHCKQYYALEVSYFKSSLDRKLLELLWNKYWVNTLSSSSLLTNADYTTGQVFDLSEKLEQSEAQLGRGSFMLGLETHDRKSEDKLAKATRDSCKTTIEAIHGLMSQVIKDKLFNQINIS
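Assay system: Purified human Csn5 enzyme expressed in HEK293T cells | Amount: Enzyme 0.24 nM | Measured by: Fluorescence polarization readout | Medium: Tris/NaCl/DTT buffer, pH 7.5 | Compound dosing: One concentration, 12.5 µM, 0.25% DMSO | Times: 90 min incubation of compound, enzyme and substrate at room temperature | Control set: no-enzyme wells high, enzyme-with-substrate wells low | Read-out: % inhibition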
TPT1 inh = Candida albicans TPT1 enzyme inhibitors, primary screen, biochemical, fluorescence polarization | tRNA 2'-phosphotransferase TPT1 (Candida albicans SC5314) | recombinant caTPT1, FP RNA substrate dephosphorylation | inhibition, % at 5 µM | 300,000 compounds, 0.81% hits | AID 1962, 2009;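 active means inhibition above the mean of all tested compounds plus 3 SD, set per screening campaign, cut at about 24% in these data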;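 further: plate controls were DMSO alone for no effect and ferristatin control at 100 nM for full effect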
Myeloid diff 2 = induction of myeloid progenitor differentiation, primary screen, cell-based, flow cytometry, MLPCN library. ER-HoxA9 myeloid progenitors, lysozyme-GFP differentiation. calls only at 10 µM. 360,000 compounds, 1% hits. AID 624256, 2012;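 active means normalized GFP-positive differentiation at or above the plate's own cutoff, the solvent-only control mean plus 3 SD; inconclusive means no clear call, values can overlap the other calls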;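 further: cells exposed to compound for four days before flow analysis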
Rpn11 block = Rpn11 (PSMD14) deubiquitinase inhibitors, primary screen, biochemical, fluorescence polarization, uHTS; 26S proteasome non-ATPase regulatory subunit 14 (Homo sapiens), O00487; inhibition, % at 20 µM; human 26S proteasome, Ub4-pepOG fluorescence polarization; 20S core pre-blocked with epoxomicin; 360,000 compounds, 0.59% hits;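 active means inhibition at 20 µM, scaled to each plate's controls, above about 33%, limit read from the data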
Target sequence (O00487 whole entry, looked up): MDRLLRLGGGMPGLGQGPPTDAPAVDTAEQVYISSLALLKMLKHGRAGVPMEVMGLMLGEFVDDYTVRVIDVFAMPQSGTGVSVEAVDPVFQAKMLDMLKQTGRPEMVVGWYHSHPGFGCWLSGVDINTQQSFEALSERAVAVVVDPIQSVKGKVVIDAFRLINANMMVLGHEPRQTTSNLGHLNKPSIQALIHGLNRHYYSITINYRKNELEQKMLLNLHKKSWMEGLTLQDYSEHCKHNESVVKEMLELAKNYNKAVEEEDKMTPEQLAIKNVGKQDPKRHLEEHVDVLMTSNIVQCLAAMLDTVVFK
HNF4A DNA FP = change in binding of human HNF4A to DNA, primary screen, biochemical, fluorescence polarization, FITC-DNA | activity change, % at 10 µM | AID 1224865, 2016 | Hepatocyte nuclear factor 4-alpha (Homo sapiens), P41235 | 360,000 compounds, 0.3% hits | 1 h; in the data active means activity change above about 30%, passing the limit was not always enough
Myeloid diff CP1 = inducers of myeloid progenitor differentiation, confirmation, cell-based, GFP/Mac1 flow cytometry, cherry pick 01; shares compounds with Myeloid diff 2; ER-HoxA9 myeloid progenitors, GFP/Mac1 double-positive flow; calls only; 2,300 compounds, 2% hits; AID 651706, 2012;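 active means share of green or green-and-red cells above 9 and 9% in run 1 or 4 and 3% in run 2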
GFP autofluor = compound fluorescence in myeloid differentiation counter-screen; shares compounds with Myeloid diff 2; ER-HoxA9 myeloid progenitors, no estrogen, GFP autofluorescence flow cytometry; vehicle wells 0%, positive control 100%; AID 651707; fluorescence response, % (concentration not given with the values); 2,300 compounds, 7.4% hits;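 active means over 5% cells positive for green fluorescent reporter, or over 2% positive for both it and APC stain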;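 further: range taken on the double positive population between DMSO and positive control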
Active calls of the source: *; i = inactive; ? = inconclusive; nt = not tested or not shown; + = active, no number. Hits are enriched below; roughly 2.3% of the tested compounds scored in any of these assays.

SMILES	CSN deneddyl inh	TPT1 inh	Myeloid diff 2	Rpn11 block	HNF4A DNA FP	Myeloid diff CP1	GFP autofluor
COc1cc(/C=C2\SC(=S)N(CC(=O)O)C2=O)ccc1OC(=O)c1ccco1	11.7	4.9	i	31.3	28.4	nt	nt
CCCCC1SC(N)=NC1=O (stereo not drawn)	-2.6	nt	i	-2.9	-2.5	nt	nt
COc1cccc(Cn2c(C(C)n3c(-c4cnccn4)nc4ccccc43)nc3ccccc32)c1 (stereo not drawn)	0.0	nt	i	nt	-2.1	nt	nt
CSc1nc(N)nc(SCC(=O)Nc2ccc(Cl)cc2)c1C#N	-0.5	-2.0	i	7.9	-2.3	i	0.0
FC(F)(F)c1ccc(N2CCN(c3cc(-c4ccccc4)nc4ncnn34)CC2)nc1	4.5	0.9	i	4.5	-2.2	i	1.0
CC(C)OC(=O)CSc1nnc(Cc2ccccc2)n1C	-2.9	2.8	+	-3.9	4.2	i	0.0
COC(=O)CSc1nnc(CNc2ccc(OC)cc2)n1C	0.2	-2.0	+	-2.4	-0.5	i	0.3
C/C(=N\NC(=O)COc1cccc(C)c1)c1ccc2ccccc2c1O	-1.2	nt	i	-3.4	1.8	nt	nt
COc1ccc2sc3cccc(NCCN(C)C)c3c(=O)c2c1	4.3	nt	?	26.8	19.3	nt	nt
CNCC[C@H](Oc1cccc2ccccc12)c1cccs1	0.0	8.9	i	-24.6	-1.6	i	0.0
CC1=CC2C(C(O)CC3(C)C2CC(C)C32OCOC23COCO3)C2(C)C/C(=C\O)C(=O)C=C12 (stereo not drawn)	6.0	nt	?	8.4	-2.6	nt	nt
COCCn1c(SCC(=O)N2CCCC2=O)nnc1-c1ccncc1	-0.2	nt	i	-0.3	-2.4	nt	nt
COC(=O)CCCC1=CC2=C(c3ccccc3)C(=O)C(C)(OC(=O)C3CCCC3)C(=O)C2=CN1CCc1c[nH]c2ccccc12 (stereo not drawn)	5.9	5.5	i	3.6	15.3	nt	nt
Cc1ccc(C)c(S(=O)(=O)N2CCN(C(=O)CCC(=O)c3cc(C)sc3C)CC2)c1	0.7	3.8	+	2.5	0.7	i	0.0
COc1ccc(C(=O)c2ccc(N3CCN(C(=O)c4ccc(F)cc4)CC3)c(F)c2)cc1Br	6.9	1.5	i	3.7	1.9	nt	nt
Cc1cc(C)nc(NC(N)=S)n1	2.9	-1.2	i	-6.2	-0.3	nt	nt
CC(=O)c1c(C)[nH]c(-c2ccccc2)nc1=S	1.4	0.2	i	1.2	1.4	i	1.0
CCOc1ccc(C(c2c(C)[nH][nH]c2=O)c2c(C)[nH][nH]c2=O)cc1OC	-0.5	-1.5	i	-2.0	6.3	nt	nt
CC(C)N1CC2(CC(c3ccccc3C(F)(F)F)=NO2)CN1C(=O)c1ccco1 (stereo not drawn)	5.5	nt	i	-0.7	5.0	nt	nt
CN(Cc1ccc(Cl)c(Cl)c1)C(=O)C1=CC=CN2CCS(=O)(=O)N=C12	4.3	nt	+	5.6	0.2	+	0.0
Cc1ccc2nsnc2c1NC(=O)c1ccc([N+](=O)[O-])o1	-6.2	-2.0	+	-3.0	-5.2	i	0.0
CC(=O)c1cccc(-c2ccnc3c2CC(C(=O)Nc2ccc(C(C)C)cc2)O3)c1 (stereo not drawn)	3.7	nt	i	-6.6	0.2	nt	nt
Cc1ccc(S(=O)(=O)N2CC3C(=O)CC(c4ccccc4)N(S(=O)(=O)c4ccc(C)cc4)C3CC2c2cccc(Cl)c2)cc1 (stereo not drawn)	0.6	nt	+	nt	14.2	i	0.6
COCCN(C(=O)CSc1n[nH]c(-c2ccc(OC)cc2)n1)c1c(N)n(Cc2ccccc2)c(=O)[nH]c1=O	1.4	6.9	+	1.2	5.0	i	0.0
CCCOn1nnnc1-c1ccccc1	-4.0	0.4	i	-0.4	-0.1	i	0.3
SMILES	CSN deneddyl inh	TPT1 inh	Myeloid diff 2	Rpn11 block	HNF4A DNA FP	Myeloid diff CP1	GFP autofluor
Nc1ncnc2c1ncn2[C@@H]1O[C@H](C(=O)Nc2ccc(Oc3ccccc3)nc2)[C@@H](O)[C@H]1O	-2.2	nt	i	-6.4	0.8	nt	nt
CC(=O)N1c2ccc(S(=O)(=O)NCc3ccco3)cc2CC1C (stereo not drawn)	-0.8	0.9	+	-10.3	3.6	i	1.5
CCN(CC)S(=O)(=O)c1ccc(OC)c(NC(=O)COc2ccc3c(C)cc(=O)oc3c2)c1	-0.1	3.1	i	3.9	-1.2	nt	nt
Cc1ccc(C(=O)OCCc2c(C)[nH]n(-c3ccccc3)c2=O)cc1	-0.7	0.4	i	3.8	-0.3	i	0.3
COc1ccccc1CNC(=O)COC(=O)c1cnc(C)cn1	5.1	nt	i	3.4	2.8	nt	nt
COc1ccc(-c2nn(C)c(=O)c3ccccc23)cc1NC(=O)Cn1nc(C)c2ccccc2c1=O	3.7	5.2	+	1.2	13.2	i	0.0
Cc1ccc(C(=O)CCC(=O)OCC(=O)Nc2ccccc2SCC#N)cc1	9.3	nt	+	26.5	6.0	i	88.7*
COc1cc(C(=O)OCC(=O)Nc2ccccc2)cc2c1OCCO2	1.4	nt	i	-7.9	-5.7	nt	nt
CCC(C)N(C(=O)Cn1nnc2ccccc21)C(C(=O)NCc1ccco1)c1cccc(OC)c1 (stereo not drawn)	4.0	0.8	i	-0.1	1.4	i	0.0
C#CCOCCOCCOCCNc1nc(N2CCN(C(=O)[C@H]([C@@H](C)CC)n3cc([C@@H](N)CO)nn3)CC2)nc(N2CCN(C(=O)[C@H](Cc3ccc(O)cc3)n3cc([C@@H](N)C(C)CC)nn3)CC2)n1 (stereo partly drawn)	7.8	-1.0	i	0.6	-1.4	i	0.0
COc1ccc(C(=O)NCC(=O)N2CCN(C(=O)c3ccco3)CC2)cc1[N+](=O)[O-]	-3.4	nt	i	2.3	-0.2	nt	nt
COc1ccccc1C1(CCNS(=O)(=O)c2ccc(C)cc2)CCOC(C(C)C)C1 (stereo not drawn)	4.1	-0.5	+	8.7	0.6	i	0.0
NS(=O)(=O)c1ccc(CCNS(=O)(=O)c2ccc(Cl)nc2)cc1	-3.6	0.3	i	-4.2	3.5	nt	nt
CCOc1[nH]n(-c2ccccc2)c(=O)c1C=Nc1ccc(Cl)cc1	-5.2	-5.6	i	-5.6	-3.7	nt	nt
Cc1ccc(Cn2ccc(NC(=O)c3cc(-c4ccccc4)on3)n2)cc1	3.9	0.6	i	-1.0	-2.6	nt	nt
C=CCn1c(C)cc(-c2csc(N)n2)c1C	-5.7	6.2	i	-16.2	0.4	nt	nt
CC(C)CN1C(=O)CSCC1(C)C(=O)NC(C)C (stereo not drawn)	-4.1	nt	i	nt	3.5	nt	nt
COc1cccc(CN2CCC2(C)C(=O)Nc2cccc(Oc3ccccc3)c2)c1F (stereo not drawn)	7.3	nt	i	3.5	1.5	nt	nt
